The results in this text go back to ChEMBL document CHEMBL2093137, “WHO-TDR NTD Screening”.

≈ marks a conversion by molar mass, not a printed value. A value given as a limit tells only on which side of the number the result lay.

One series relates to Schistosoma mansoni. Nature of the series: WHO-TDR: Schistosomiasis. The series is classed as functional. Set-up: concentration or dose not given beside the values. A digest of the protocol:
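Larval and/or adult Schistosoma mansoni (Puerto Rican strain) were tested whole against 10,000 diverse compounds from Life Chemicals. The procedure was a previously published standard one, using a reference drug as positive control. Results are expressed as percent inhibition and IC50.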

The test system of a further series is Plasmodium falciparum K1. Nature of the series: WHO-TDR: Malaria. The series is classed as functional, organism-based, Homo sapiens. Conditions: Erythrocyte. A digest of the protocol:
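Values are IC50 figures for antiplasmodial potency. They come from a whole-organism screen of 10,000 diverse Life Chemicals compounds against Plasmodium falciparum K1 growing inside human red blood cells, run by previously published standard procedures.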

The next series relates to Trypanosoma cruzi. Nature of the series: WHO-TDR: Chagas disease. It is filed as functional, organism-based, Homo sapiens. Conditions: MRC5. The essentials: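 Each IC50 reflects antiparasitic potency against intracellular amastigotes of Trypanosoma cruzi Tulahuen CL2 beta-galactosidase strain. These were cultured in MRC-5SV2 human lung fibroblasts and exposed to a 10,000-compound diverse Life Chemicals library screened according to published standard procedures with a reference drug as positive control.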

In a further series the test system is Leishmania infantum. As to the kind of experiment: WHO-TDR: Leishmaniasis. The series is classed as functional, organism-based, Mus musculus. The following applies: Macrophage. A digest of the protocol: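 Values are IC50 figures for antiparasitic potency. They come from a whole-organism screen of a 10,000-compound diverse Life Chemicals library against Leishmania infantum MHOM/MA(BE)/67 amastigotes inside murine peritoneal macrophage host cells.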

Another series concerns Onchocerca lienalis. As to the kind of experiment: WHO-TDR: Onchocerciasis. It is filed as functional. Set-up: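 at 12.5 µM on microfilariae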. A digest of the protocol:
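Onchocerca ochengi or Onchocerca lienalis, animal pathogens used as surrogates for the human parasite, were screened as whole microfilariae against a 10,000-compound diverse library from Life Chemicals. The reported measures of activity are percent inhibition and IC50.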

Series [1] has as its system Trypanosoma brucei brucei. As to the kind of experiment: WHO-TDR: Human African Trypanosomiasis (HAT). It is filed as functional, organism-based. The following applies: Squib-427. The essentials:
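Values are IC50 figures for antiparasitic potency. They come from a whole-organism screen of 10,000 diverse Life Chemicals compounds against bloodstream-form Trypanosoma brucei (Squib 427 strain).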

A short description of series [2]: WHO-TDR: Cytotoxicity. The following applies: human, MRC5 cells. The series is classed as toxicity, cell-based.
A further series deals with Brugia malayi. As to the kind of experiment: WHO-TDR: Lymphatic Filariasis. Set-up: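 tested at 10 µM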. It is filed as functional. The essentials: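 Percent inhibition and IC50 describe activity against Brugia malayi microfilariae in a whole-organism screen. The screen used previously published standard procedures with reference drugs as positive controls. Compounds came from a diverse Life Chemicals library of 10,000, filtered for drug-likeness and reactive groups.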

As usually defined, the % Inhibition is the change of the read-out against control, counted positive when it falls. A word on the IC50: it is the point on the concentration scale where inhibition reaches its midpoint. Take `Cc1ccc(S(=O)(=O)N2CCCc3cc(NC(=O)Oc4ccccc4)ccc32)cc1`: the “% Inhibition” value in the series with Schistosoma mansoni, with Onchocerca lienalis and with Brugia malayi was 0% throughout. The IC50 is over 12.7 µg/mL in the series on Plasmodium falciparum K1; over 12.7 µg/mL in the series on Trypanosoma cruzi; over 12.7 µg/mL in the series with Leishmania infantum; 0.415 µg/mL (≈ 0.982 µM) in series [1]; 1.76 µg/mL (≈ 4.17 µM) in series [2].
On to `COc1ccc(-c2nc(NC(=O)Cc3ccc(SC)cc3)sc2C)cc1`, for which the “% Inhibition” value in the series with Schistosoma mansoni is recorded as 0%; with Onchocerca lienalis, 45.5%; with Brugia malayi, 0%. Besides, the IC50 with Plasmodium falciparum K1 came out at 0.271 µg/mL (≈ 0.705 µM); in the series on Trypanosoma cruzi, 1.95 µg/mL (≈ 5.07 µM); in the series with Leishmania infantum, 3.73 µg/mL (≈ 9.71 µM); in series [1] it was 3.73 µg/mL (≈ 9.71 µM); in series [2], 1.29 µg/mL (≈ 3.37 µM).
Take `Cc1cccc(Nc2nc(Nc3ccc4c(c3)OCO4)nc(N3CCOCC3)n2)c1`: the “% Inhibition” value in the series on Schistosoma mansoni, in the series on Onchocerca lienalis and in the series on Brugia malayi was 0% each time. Further, the IC50 amounted to 1.06 µg/mL (≈ 2.62 µM) in the series with Plasmodium falciparum K1; 2.05 µg/mL (≈ 5.03 µM) in the series on Trypanosoma cruzi; 4.3 µg/mL (≈ 10.6 µM) in the series on Leishmania infantum; 0.42 µg/mL (≈ 1.03 µM) in series [1]; 1.82 µg/mL (≈ 4.49 µM) in series [2].
In the case of `CS(=O)(=O)NCC(c1ccco1)S(=O)(=O)c1ccc(Cl)cc1` (configuration not stated), the results for the “% Inhibition” value in the series with Schistosoma mansoni, in the series on Onchocerca lienalis and in the series with Brugia malayi were 0%, 6.7% and 33.33%, respectively. The half-inhibitory concentration (IC50) in the series on Plasmodium falciparum K1 is over 10.9 µg/mL; in the series on Trypanosoma cruzi, 0.513 µg/mL (≈ 1.41 µM); in the series on Leishmania infantum it was over 10.9 µg/mL; in series [1] it was 10.9 µg/mL (≈ 30 µM); in series [2], over 10.9 µg/mL.
Consider `O=C(Nc1ccncc1)c1cccn(Cc2ccc(F)cc2)c1=O`, for which the results for the “% Inhibition” value in the series on Schistosoma mansoni, in the series with Onchocerca lienalis and in the series on Brugia malayi were 0%, -1% and 0%, respectively. Moreover, the IC50 was over 9.7 µg/mL in the series with Plasmodium falciparum K1; 0.45 µg/mL (≈ 1.39 µM) in the series on Trypanosoma cruzi; over 9.7 µg/mL in the series with Leishmania infantum; over 9.7 µg/mL in series [1]; 2.53 µg/mL (≈ 7.83 µM) in series [2].
Consider `CCN(C1CCCCC1)S(=O)(=O)c1ccc(C(=O)Nc2nnc(-c3ccc(F)cc3)o2)cc1`, for which the “% Inhibition” value is on record as 0% with Schistosoma mansoni, 46.7% in the series with Onchocerca lienalis and 0% with Brugia malayi. Besides, the IC50 with Plasmodium falciparum K1 was over 14.2 µg/mL; with Trypanosoma cruzi, 0.459 µg/mL (≈ 0.971 µM); in the series with Leishmania infantum it was 4.59 µg/mL (≈ 9.71 µM); in series [1], 0.966 µg/mL (≈ 2.04 µM); in series [2], 0.577 µg/mL (≈ 1.22 µM).
On to `CSc1ccccc1-c1nnc(NC(=O)c2ccc(Cl)s2)o1`, for which the “% Inhibition” value was found to be 0% in the series with Schistosoma mansoni, 86.4% in the series with Onchocerca lienalis and 0% with Brugia malayi. For the same compound, the IC50 in the series on Plasmodium falciparum K1 was over 10.6 µg/mL; in the series with Trypanosoma cruzi, 0.416 µg/mL (≈ 1.18 µM); in the series on Leishmania infantum, over 10.6 µg/mL; in series [1] it was 0.856 µg/mL (≈ 2.43 µM); in series [2], over 10.6 µg/mL.
As to `CN(C)CCN(C(=O)CCCS(=O)(=O)c1ccccc1)c1nc2ccc(F)cc2s1`, the “% Inhibition” value in the series with Schistosoma mansoni is recorded as 0%; with Onchocerca lienalis, 12.34%; in the series with Brugia malayi, 33.33%. Besides, the IC50 with Plasmodium falciparum K1 is over 14.6 µg/mL; in the series with Trypanosoma cruzi it was 0.759 µg/mL (≈ 1.69 µM); in the series on Leishmania infantum, over 14.6 µg/mL; in series [1] it was over 14.6 µg/mL; in series [2], over 14.6 µg/mL.
In the case of `COc1ccc(Cl)c2sc(NC(=O)c3ccc(Cl)cc3Cl)nc12`, the “% Inhibition” value in the series on Schistosoma mansoni, in the series with Onchocerca lienalis and with Brugia malayi was 0% each time. Also, the IC50 with Plasmodium falciparum K1 was over 11.6 µg/mL; in the series on Trypanosoma cruzi it was 3.62 µg/mL (≈ 9.34 µM); in the series on Leishmania infantum, 0.377 µg/mL (≈ 0.972 µM); in series [1], over 11.6 µg/mL; in series [2], 4.96 µg/mL (≈ 12.8 µM).
With `CC(C)Sc1ccc(C(=O)Nc2nc(-c3ccccn3)cs2)cc1`, the “% Inhibition” value with Schistosoma mansoni worked out at 0%; in the series on Onchocerca lienalis, 86.7%; in the series on Brugia malayi, 0%. Also, the IC50 in the series with Plasmodium falciparum K1 is 0.138 µg/mL (≈ 0.388 µM); in the series with Trypanosoma cruzi, 0.368 µg/mL (≈ 1.04 µM); in the series on Leishmania infantum it was over 10.7 µg/mL; in series [1], 0.341 µg/mL (≈ 0.959 µM); in series [2] it was 3.11 µg/mL (≈ 8.75 µM).
For `Cc1ccc(C)c(-c2csc(NC(=O)CCCS(=O)(=O)c3ccc(F)cc3)n2)c1`, the figures for the “% Inhibition” value in the series with Schistosoma mansoni, in the series with Onchocerca lienalis and in the series on Brugia malayi were 0%, 12.34% and 0%, respectively. Besides, the IC50 with Plasmodium falciparum K1 was 9.42 µg/mL (≈ 21.8 µM); in the series on Trypanosoma cruzi it was 0.588 µg/mL (≈ 1.36 µM); with Leishmania infantum it was over 13 µg/mL; in series [1], 4.2 µg/mL (≈ 9.71 µM); in series [2] it was 0.999 µg/mL (≈ 2.31 µM).
Take `Cc1nn(-c2ccccc2)c2ncc(C(=O)NCC3CCCO3)c(Cl)c12` (configuration not stated): the “% Inhibition” value with Schistosoma mansoni turned out to be 0%; in the series on Onchocerca lienalis, 66.7%; with Brugia malayi, 0%. In addition, the half-inhibitory concentration (IC50) in the series on Plasmodium falciparum K1 is over 11.1 µg/mL; in the series with Trypanosoma cruzi, 0.392 µg/mL (≈ 1.06 µM); with Leishmania infantum, 3.6 µg/mL (≈ 9.71 µM); in series [1], 0.376 µg/mL (≈ 1.01 µM); in series [2], 3.52 µg/mL (≈ 9.49 µM).
With `CN(Cc1ccco1)S(=O)(=O)c1ccc(C(=O)Nc2nnc(-c3ccccc3Cl)o2)cc1`, the “% Inhibition” value in the series on Schistosoma mansoni, in the series with Onchocerca lienalis and in the series on Brugia malayi was 0% each time. The IC50 is over 14.2 µg/mL with Plasmodium falciparum K1; 0.465 µg/mL (≈ 0.983 µM) in the series on Trypanosoma cruzi; over 14.2 µg/mL in the series on Leishmania infantum; 2.96 µg/mL (≈ 6.25 µM) in series [1]; 0.807 µg/mL (≈ 1.71 µM) in series [2].
As to `CCN(C1CCCCC1)S(=O)(=O)c1ccc(C(=O)Nc2nnc(-c3ccccc3)o2)cc1`, the “% Inhibition” value in the series with Schistosoma mansoni was found to be 0%; in the series on Onchocerca lienalis, 53.3%; with Brugia malayi it was 0%. For the same compound, the IC50 with Plasmodium falciparum K1 is over 13.6 µg/mL; with Trypanosoma cruzi, 0.431 µg/mL (≈ 0.948 µM); in the series on Leishmania infantum, over 13.6 µg/mL; in series [1], 0.528 µg/mL (≈ 1.16 µM); in series [2], 1.61 µg/mL (≈ 3.54 µM).
Turning to `CS(=O)(=O)N1CCCc2cc(NC(=O)c3cc4ccccc4oc3=O)ccc21`, the “% Inhibition” value in the series on Schistosoma mansoni, in the series on Onchocerca lienalis and in the series on Brugia malayi was 0% each time. For the same compound, the IC50 was over 12 µg/mL with Plasmodium falciparum K1; over 12 µg/mL in the series on Trypanosoma cruzi; 0.387 µg/mL (≈ 0.971 µM) with Leishmania infantum; over 12 µg/mL in series [1]; over 12 µg/mL in series [2].
As to `COC(=O)c1ccccc1N(C)C(=O)c1cc2cccnc2n(C)c1=O`, the “% Inhibition” value in the series with Schistosoma mansoni, with Onchocerca lienalis and in the series with Brugia malayi was 0% each time. Moreover, the IC50 is over 10.5 µg/mL in the series on Plasmodium falciparum K1; over 10.5 µg/mL in the series with Trypanosoma cruzi; 0.341 µg/mL (≈ 0.971 µM) in the series on Leishmania infantum; over 10.5 µg/mL in series [1]; over 10.5 µg/mL in series [2].
Turning to `CS(=O)(=O)c1ccc(CC(=O)Nc2nc(-c3ccc(Cl)s3)cs2)cc1`, the “% Inhibition” value in the series on Schistosoma mansoni is listed as 0%; with Onchocerca lienalis it was 11.35%; with Brugia malayi, 0%. Also, the IC50 is over 12.4 µg/mL in the series on Plasmodium falciparum K1; 0.575 µg/mL (≈ 1.39 µM) with Trypanosoma cruzi; 4.01 µg/mL (≈ 9.71 µM) in the series on Leishmania infantum; over 12.4 µg/mL in series [1]; 1.53 µg/mL (≈ 3.7 µM) in series [2].
In the case of `COc1ccc(Cl)c2sc(NC(=O)c3ccc4c(c3)OCCO4)nc12`, the “% Inhibition” value amounted to 0% in the series on Schistosoma mansoni, 53.4% in the series on Onchocerca lienalis and 0% in the series on Brugia malayi. For the same compound, the IC50 in the series on Plasmodium falciparum K1 is over 11.3 µg/mL; in the series with Trypanosoma cruzi it was 0.702 µg/mL (≈ 1.86 µM); with Leishmania infantum, 0.366 µg/mL (≈ 0.971 µM); in series [1] it was 3.57 µg/mL (≈ 9.49 µM); in series [2] it was 3.43 µg/mL (≈ 9.09 µM).
For the compound `O=C(COc1ccc(Cl)cc1Cl)N(Cc1ccccn1)c1nc2ccccc2s1`, the “% Inhibition” value in the series with Schistosoma mansoni, with Onchocerca lienalis and in the series on Brugia malayi was 0% each time. The IC50 is over 13.3 µg/mL in the series on Plasmodium falciparum K1; 0.863 µg/mL (≈ 1.94 µM) in the series on Trypanosoma cruzi; 4.32 µg/mL (≈ 9.71 µM) in the series on Leishmania infantum; over 13.3 µg/mL in series [1]; over 13.3 µg/mL in series [2].
